Experimental data reported in ChEMBL document CHEMBL3576775 (Eur J Med Chem, 2015).
The source made the active and inactive calls. The calls are words filed in the database; no cut-off is given here.

Columns and labels:
[1] = Inhibition of soyabean 5-LOX using arachidonic acid as substrate by microplate scanning spectrophotometer analysis; parameters: species or system Glycine max
How it was run: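 Soybean lipoxygenase in assay buffer was mixed with compound (DMSO solutions at 0.01 to 100 μM, 1:10 into enzyme solution). Reaction started with arachidonic acid; plate shaken 5 min, chromogen added, shaken 5 min, read at 490 nm. Blanks and positive controls included. Duplicates, deviation <5%, averaged; percent inhibition calculated from activity.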

[2] = molecular target: T1, Prostaglandin G/H synthase 1 (Ovis aries, UniProt P05979); assay: Inhibition of ovine COX-1 assessed as PGF2alpha formation using arachidonic acid as substrate pretreated with compound for 20 mins prior to substrate addition by spectrophotometric analysis
T1 sequence (P05979 whole entry): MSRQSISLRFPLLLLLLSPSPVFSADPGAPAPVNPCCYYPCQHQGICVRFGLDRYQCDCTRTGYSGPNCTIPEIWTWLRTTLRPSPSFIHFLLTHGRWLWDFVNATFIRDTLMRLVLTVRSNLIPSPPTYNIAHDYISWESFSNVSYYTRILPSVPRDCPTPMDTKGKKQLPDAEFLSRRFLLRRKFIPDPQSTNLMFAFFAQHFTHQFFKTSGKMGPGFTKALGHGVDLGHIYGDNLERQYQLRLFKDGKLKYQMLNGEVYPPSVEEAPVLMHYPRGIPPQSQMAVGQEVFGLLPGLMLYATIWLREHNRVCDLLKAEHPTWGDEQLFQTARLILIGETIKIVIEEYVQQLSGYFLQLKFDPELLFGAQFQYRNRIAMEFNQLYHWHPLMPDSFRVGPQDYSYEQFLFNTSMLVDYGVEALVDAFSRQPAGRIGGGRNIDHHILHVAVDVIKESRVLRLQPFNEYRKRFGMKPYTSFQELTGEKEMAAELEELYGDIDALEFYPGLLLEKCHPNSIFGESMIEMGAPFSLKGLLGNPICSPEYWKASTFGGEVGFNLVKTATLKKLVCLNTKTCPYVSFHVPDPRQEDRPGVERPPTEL

Mus musculus [3] = assay: Anti-inflammatory activity against Swiss albino mouse assessed as reduction in paw thickness at 5 mg/kg, ip administered 30 mins prior to dextran injection measured after 4 hrs by vernier calliper analysis relative to control; assay type: functional
How it was run: (§1)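 Swiss albino mice, 5 per group. […] Paw thickness measured by vernier calipers at 1, 2, 3, 4, 6 and 24 h. Reduction expressed relative to control; mean ± SEM.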

Mus musculus [4] = assay: Anti-inflammatory activity against Swiss albino mouse assessed as reduction in paw thickness at 10 mg/kg, ip administered 30 mins prior to dextran injection measured after 4 hrs by vernier calliper analysis relative to control; assay type: functional; how it was run: as §1
Mus musculus [5] = assay: Anti-hyperalgesic activity against Swiss albino mouse assessed as reduction in paw lickings at 5 mg/kg, ip administered 30 mins prior to capsaicin injection relative to control; assay type: functional
Mus musculus [6] = assay: Acute toxicity against Swiss albino mouse assessed as histological changes in liver at 5 to 300 mg, po measured after 14 days; assay type: organism-based; settings: in vivo, 336 h
How it was run: (§2)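 Oral single doses of 5 mg, 50 mg and 300 mg to mice in three groups of three. Observed continuously for 4 h for signs of toxicity, then at regular intervals over the first 24 h and once daily for 14 days. Animals sacrificed at day 14; histology of liver, kidney and heart.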

Mus musculus [7] = assay: Acute toxicity against Swiss albino mouse assessed as histological changes in kidney at 5 to 300 mg, po measured after 14 days; assay type: organism-based; settings: in vivo, 336 h; how it was run: as §2
Mus musculus [8] = assay: Acute toxicity against Swiss albino mouse assessed as histological changes in heart at 5 to 300 mg, po measured after 14 days; assay type: organism-based; settings: in vivo, 336 h; how it was run: as §2
Mus musculus [9] = assay: Acute toxicity against Swiss albino mouse assessed as lesser inflammatory cells and decreased area of necrosis in stomach at 5 to 300 mg, po measured after 14 days; assay type: organism-based; settings: in vivo, 336 h
[10] = Competitive inhibition of soyabean 5-LOX by UV-Visible spectrophotometry; parameters: species or system Glycine max
[11] = molecular target: T2, Prostaglandin G/H synthase 2 (Homo sapiens, UniProt P35354); assay: Competitive inhibition of human recombinant COX-2 by UV-Visible spectrophotometry
T2 sequence (P35354 whole entry): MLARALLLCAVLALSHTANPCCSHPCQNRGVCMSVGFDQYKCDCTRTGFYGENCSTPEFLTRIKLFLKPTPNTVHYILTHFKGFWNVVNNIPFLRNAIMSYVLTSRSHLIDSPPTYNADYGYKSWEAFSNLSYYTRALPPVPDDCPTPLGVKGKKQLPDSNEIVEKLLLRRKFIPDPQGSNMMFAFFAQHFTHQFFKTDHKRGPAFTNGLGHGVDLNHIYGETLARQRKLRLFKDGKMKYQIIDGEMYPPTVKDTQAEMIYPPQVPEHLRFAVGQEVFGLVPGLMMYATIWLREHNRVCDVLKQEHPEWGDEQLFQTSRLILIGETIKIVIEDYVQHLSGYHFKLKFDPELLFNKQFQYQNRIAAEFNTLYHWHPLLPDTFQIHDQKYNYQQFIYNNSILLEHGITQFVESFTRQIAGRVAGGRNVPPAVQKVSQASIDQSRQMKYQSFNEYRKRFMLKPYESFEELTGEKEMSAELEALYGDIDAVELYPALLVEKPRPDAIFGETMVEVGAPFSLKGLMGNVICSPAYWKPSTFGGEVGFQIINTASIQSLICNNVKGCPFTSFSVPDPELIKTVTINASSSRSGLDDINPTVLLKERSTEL
How it was run: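 Double reciprocal plot from UV-vis absorbance change at the maximum. Arachidonic acid in HEPES:DMSO (1:1) added in 5 µl increments (each giving 50 µM final) to a fixed enzyme concentration. Repeated with inhibitor at fixed 10 µM and 20 µM. Type of inhibition taken from where the extrapolated trails meet; also from IC50 versus Ki comparison.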

Glycine max [12] = assay: Competitive inhibition of soyabean 5-LOX using arachidonic acid as substrate by double reciprocal plot analysis
How it was run: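 Arachidonic acid in HEPES:DMSO (1:1) at 2 mM, added in 5 μL increments (50 μM final each) to fixed enzyme. Change in substrate absorbance at maxima plotted double-reciprocally, without inhibitor and with 10 μM or 20 μM inhibitor; intersection of the extrapolated lines indicates inhibition type.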

Mus musculus [13] = assay: Anti-hyperalgesic activity against Swiss albino mouse assessed as reduction in paw lickings at 5 mg/kg, ip administered 30 mins prior to capsaicin injection and 30 mins after 200 ug misoprostol injection; assay type: functional, organism-based
How it was run: (§3)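 Mice (5 per group, 7 groups), all treatments i.p. Misoprostol (200 μg) or substance P (10 μg) given 30 min before test compound (5 mg Kg⁻¹); capsaicin (20 μL) injected into right hind paw plantar surface 30 min later. Controls received normal saline. Paw lickings counted over 10 min after capsaicin.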

Mus musculus [14] = assay: Anti-hyperalgesic activity against Swiss albino mouse assessed as reduction in paw lickings at 5 mg/kg, ip administered 30 mins prior to capsaicin injection and 30 mins after 10 ug substance-P injection; assay type: functional, organism-based; how it was run: as §3
Glycine max [15] = test system: Glycine max
[16] = molecular target: T3, Prostaglandin G/H synthase 2 (Homo sapiens) (UniProt P35354)
T3 sequence (whole entry): T2 sequence (P35354 whole entry)

Mus musculus [17] = assay: Anti-hyperalgesic activity against Swiss albino mouse assessed as reduction in paw lickings at 10 mg/kg, ip administered 30 mins prior to capsaicin injection relative to control; assay type: functional
How it was run: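 Swiss albino mice, 5 per group; compound given i.p. 30 min before 20 μL capsaicin injected into plantar surface of right hind paw. […] Paw lickings and twitchings counted over 10 min after capsaicin as hyperalgesia indicator; mean ± SEM, one-way ANOVA with Tukey's test versus control.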

Compound | IC50 [1] | IC50 [2] | Ki [10] | Ki [11] | Ka (Glycine max [15]) | Ka [16] | other results
COC(=O)[C@@H](Cc1c[nH]c2ccccc12)NC(=O)CNC(=O)C(=O)c1cn(S(=O)(=O)c2ccc(C)cc2)c2ccccc12 | 12.2 µM | 65.5 µM | – | – | – | – | –
Cc1ccc(S(=O)(=O)n2cc(C(=O)C(=O)N[C@H](Cc3c[nH]c4ccccc34)C(=O)NCC(=O)O)c3ccccc32)cc1 | 5.61 µM | > 100 µM | – | – | – | – | –
Cc1ccc(S(=O)(=O)n2cc(C(=O)C(=O)N[C@@H](Cc3c[nH]c4ccccc34)C(=O)NCC(=O)O)c3ccccc32)cc1 | 0.002 µM | 2.21 µM | 0.042 µM | 0.109 µM | 3.36 ×10⁶ /M | 3.29 ×10⁵ /M | inhibition in vivo at 5 mg/kg (Mus musculus [3]): 47%; inhibition in vivo at 10 mg/kg (Mus musculus [4]): 49%; inhibition in vivo at 5 mg/kg (Mus musculus [5]): 96%; Activity (Mus musculus [6]): Non-toxic; Activity (Mus musculus [7]): Non-toxic; Activity (Mus musculus [8]): Non-toxic; Activity (Mus musculus [9]): Non-toxic; inhibition (Glycine max [12]): Active; inhibition (Mus musculus [13]): Active; inhibition (Mus musculus [14]): inactive
Cc1ccc(S(=O)(=O)n2cc(C(=O)C(=O)NCC(=O)O)c3ccccc32)cc1 | 0.0086 µM | 90.1 µM | – | – | – | – | –
COC(=O)CNC(=O)CNC(=O)C(=O)c1cn(S(=O)(=O)c2ccc(C)cc2)c2ccccc12 | 0.1 µM | 104 µM | 0.097 µM | 4.66 µM | 2.08 ×10⁵ /M | 1.81 ×10² /M | –
COC(=O)CNC(=O)[C@@H](Cc1c[nH]c2ccccc12)NC(=O)C(=O)c1cn(S(=O)(=O)c2ccc(C)cc2)c2ccccc12 | 8.38 µM | 71.3 µM | – | – | – | – | –
NS(=O)(=O)c1ccc(-n2nc(C(F)(F)F)cc2-c2ccc(Br)cc2)cc1 | – | 13 µM | – | – | – | – | –
CC(C)(C)Sc1c(CC(C)(C)C(=O)O)n(Cc2ccc(Cl)cc2)c2ccc(OCc3ccc4ccccc4n3)cc12 [QUIFLAPON] | 1.6 µM | – | – | – | – | – | –
Cc1ccc(S(=O)(=O)n2cc(C(=O)C(=O)NCC(=O)N[C@@H](Cc3c[nH]c4ccccc34)C(=O)O)c3ccccc32)cc1 | 0.004 µM | 43.5 µM | 0.064 µM | 0.005 µM | 2.06 ×10⁶ /M | 3.25 ×10⁶ /M | inhibition in vivo at 5 mg/kg (Mus musculus [5]): 88%; inhibition in vivo at 10 mg/kg (Mus musculus [17]): 96%; inhibition (Glycine max [12]): Active
Cc1ccc(S(=O)(=O)n2cc(C(=O)C(=O)N[C@@H](Cc3c[nH]c4ccccc34)C(=O)O)c3ccccc32)cc1 | 0.01 µM | 87.2 µM | – | – | – | – | –
COC(=O)[C@H](Cc1c[nH]c2ccccc12)NC(=O)CNC(=O)C(=O)c1cn(S(=O)(=O)c2ccc(C)cc2)c2ccccc12 | 1 µM | 90.9 µM | 0.753 µM | 1.34 µM | 7.7 ×10⁴ /M | 9.87 ×10³ /M | –
O=C(O)Cc1ccccc1Nc1c(Cl)cccc1Cl [DICLOFENAC] | – | – | – | – | – | – | inhibition in vivo at 10 mg/kg (Mus musculus [4]): 42%; inhibition in vivo at 10 mg/kg (Mus musculus [17]): 90%
Cc1ccc(S(=O)(=O)n2cc(C(=O)C(=O)NCC(=O)N[C@H](Cc3c[nH]c4ccccc34)C(=O)O)c3ccccc32)cc1 | 15.2 µM | 98.3 µM | – | – | – | – | –
Cc1ccc(S(=O)(=O)n2cc(C(=O)C(=O)NCC(=O)NCC(=O)O)c3ccccc32)cc1 | 0.005 µM | > 100 µM | 0.232 µM | 3.12 µM | 2.99 ×10⁵ /M | 1.9 ×10³ /M | inhibition in vivo at 5 mg/kg (Mus musculus [5]): 90%; inhibition (Glycine max [12]): Active

Continued, in another order:

IC50 [1] | IC50 [2] | Ki [10] | Ki [11] | Ka (Glycine max [15]) | Ka [16] | Compound | other results
2.33 µM | 151 µM | – | – | – | – | Cc1ccc(S(=O)(=O)n2cc(C(=O)C(=O)N[C@H](Cc3cnc[nH]3)C(=O)N[C@H](CCC(=O)O)C(=O)O)c3ccccc32)cc1 | –
2.8 µM | > 100 µM | – | – | – | – | Cc1ccc(S(=O)(=O)n2cc(C(=O)C(=O)N[C@@H](Cc3cnc[nH]3)C(=O)O)c3ccccc32)cc1 | –
3.7 µM | 20.2 µM | – | – | – | – | COC(=O)CC[C@@H](NC(=O)[C@@H](Cc1cnc[nH]1)NC(=O)C(=O)c1cn(S(=O)(=O)c2ccc(C)cc2)c2ccccc12)C(=O)OC | –
0.8 µM | 9.89 µM | 0.946 µM | 2.9 µM | 5.6 ×10⁴ /M | 7.91 ×10³ /M | COC(=O)CNC(=O)[C@H](Cc1c[nH]c2ccccc12)NC(=O)C(=O)c1cn(S(=O)(=O)c2ccc(C)cc2)c2ccccc12 | –
0.08 µM | 12.9 µM | 0.536 µM | 0.012 µM | 1.99 ×10⁵ /M | 7.76 ×10⁵ /M | Cc1ccc(S(=O)(=O)n2cc(C(=O)C(=O)N[C@@H](Cc3cnc[nH]3)C(=O)N[C@@H](CCC(=O)O)C(=O)O)c3ccccc32)cc1 | inhibition in vivo at 5 mg/kg (Mus musculus [3]): 45%; inhibition in vivo at 10 mg/kg (Mus musculus [4]): 48%; inhibition in vivo at 5 mg/kg (Mus musculus [5]): 95%; inhibition (Glycine max [12]): Active; inhibition (Mus musculus [13]): Active; inhibition (Mus musculus [14]): inactive
0.6 µM | 76.5 µM | 0.356 µM | 0.983 µM | 3.02 ×10⁵ /M | 4.43 ×10⁴ /M | COC(=O)CC[C@H](NC(=O)[C@H](Cc1cnc[nH]1)NC(=O)C(=O)c1cn(S(=O)(=O)c2ccc(C)cc2)c2ccccc12)C(=O)OC | –
